Test results as given in ChEMBL document CHEMBL1795264, “Deglycobleomycin A6 analogues modified in the methylvalerate moiety” (Bioorg Med Chem, 2011).
Calls of active or inactive are those of the source. The calls are words filed in the database; no cut-off is given here.

Columns and labels:
Nucleic Acid [1] = assay: Induction of Escherichia coli [5'-32P]-end labeled 158-base pair of pBR322 DNA cleavage at A15 site using bromophenol blue and xylene cyanol FF at 1 to 10 uM after 30 mins by phosphorimager analysis in presence of equimolar Fe2+; assay type: nucleic-acid assay
Method in brief: (§1)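 158-bp pBR322 restriction fragment (HindIII cut, dephosphorylated, 5'-32P-labelled with T4 polynucleotide kinase, EcoRV cut), 30,000 cpm, treated with Fe2+ plus deglycoBLM in 50 mM Tris–HCl pH 8.0 at room temperature for 30 min. Supernatant removed under vacuum, pellet heated 90 °C 10 min in formamide loading buffer and chilled on ice before denaturing gel analysis.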

Nucleic Acid [2] = assay: Induction of Escherichia coli [5'-32P]-end labeled 158-base pair of pBR322 DNA cleavage using bromophenol blue and xylene cyanol FF at 1 to 10 uM after 30 mins by phosphorimager analysis in presence of equimolar Fe2+
Nucleic Acid [3] = assay: Induction of Escherichia coli supercoiled pBR322 DNA cleavage assessed as formation of nicked DNA using bromophenol blue at 1 to 4 uM after 30 mins by agarose gel electrophoresis analysis in presence of equimolar Fe2+; assay type: nucleic-acid assay
Nucleic Acid [4] = assay: Induction of Escherichia coli supercoiled pBR322 DNA cleavage assessed as formation of linear form of DNA using bromophenol blue at 4 uM after 30 mins by agarose gel electrophoresis analysis in presence of equimolar Fe2+; assay type: nucleic-acid assay
Nucleic Acid [5] = assay: Induction of Escherichia coli [5'-32P]-end labeled 158-base pair of pBR322 DNA cleavage at G12 site using bromophenol blue and xylene cyanol FF at 1 to 10 uM after 30 mins by phosphorimager analysis in presence of equimolar Fe2+; assay type: nucleic-acid assay; method in brief: as §1
Nucleic Acid [6] = assay: Induction of Escherichia coli [5'-32P]-end labeled 64-nucleotide hairpin DNA base pair of pBR322 DNA cleavage using bromophenol blue and xylene cyanol FF at 5 to 20 uM after 30 mins by phosphorimager analysis in presence of equimolar Fe2+; assay type: nucleic-acid assay
Method in brief: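 64-nt hairpin DNA, 5'-32P-labelled with T4 polynucleotide kinase and purified on 16% polyacrylamide gel, 30,000 cpm, exposed to Fe2+ plus deglycoBLM in 50 mM Tris–HCl pH 8.0 at room temperature for 30 min. Dried, heated 90 °C 10 min in formamide loading buffer, then run on denaturing 16% polyacrylamide/7 M urea gel at 1800 V for 2.5 h.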

Nucleic Acid [7] = assay: Induction of Escherichia coli [5'-32P]-end labeled 158-base pair of pBR322 DNA cleavage at 5'-GT14-3' site using bromophenol blue and xylene cyanol FF at 1 to 10 uM after 30 mins by phosphorimager analysis in presence of equimolar Fe2+; assay type: nucleic-acid assay; method in brief: as §1
Nucleic Acid [8] = assay: Induction of Escherichia coli [5'-32P]-end labeled 158-base pair of pBR322 DNA cleavage at 5'-CG11-3' site using bromophenol blue and xylene cyanol FF at 1 to 10 uM after 30 mins by phosphorimager analysis in presence of equimolar Fe2+; assay type: nucleic-acid assay; method in brief: as §1
Nucleic Acid [9] = assay: Induction of Escherichia coli [5'-32P]-end labeled 158-base pair of pBR322 DNA cleavage at 5'-GT27-3' site using bromophenol blue and xylene cyanol FF at 1 to 10 uM after 30 mins by phosphorimager analysis in presence of equimolar Fe2+; assay type: nucleic-acid assay; method in brief: as §1
Nucleic Acid [10] = assay: Induction of Escherichia coli [5'-32P]-end labeled 158-base pair of pBR322 DNA cleavage at 5'-GT17-3' site using bromophenol blue and xylene cyanol FF at 1 to 10 uM after 30 mins by phosphorimager analysis in presence of equimolar Fe2+; assay type: nucleic-acid assay; method in brief: as §1
Nucleic Acid [11] = assay: Induction of Escherichia coli [5'-32P]-end labeled 158-base pair of pBR322 DNA cleavage at 5'-CG35-3' site using bromophenol blue and xylene cyanol FF at 1 to 10 uM after 30 mins by phosphorimager analysis in presence of equimolar Fe2+; assay type: nucleic-acid assay; method in brief: as §1

| Activity (Nucleic Acid [1]) | Activity (Nucleic Acid [2]) | Activity (Nucleic Acid [3]) | Activity (Nucleic Acid [4]) | Activity (Nucleic Acid [5]) | Activity (Nucleic Acid [6]) | Activity (Nucleic Acid [7]) | Activity (Nucleic Acid [8]) | Activity (Nucleic Acid [9]) | Activity (Nucleic Acid [10]) | Activity (Nucleic Acid [11]) | Structure (SMILES) |
| --- | --- | --- | --- | --- | --- | --- | --- | --- | --- | --- | --- |
| inactive | Active | Active | Active | inactive | Active |  |  |  |  |  | Cc1c(N)nc([C@H](CC(N)=O)NC[C@H](N)C(N)=O)nc1C(=O)N[C@@H](Cc1c[nH]cn1)C(=O)N[C@H](C)[C@@H](O)[C@H](Cc1ccccc1)C(=O)N[C@H](C(=O)NCCc1nc(-c2nc(C(=O)NCCCNCCCCNCCCN)cs2)cs1)[C@@H](C)O |
| Active |  | Active |  | Active | Active | Active | Active | Active | Active | Active | CC[C@@H](C)C(NC(=O)[C@H](Cc1c[nH]cn1)NC(=O)c1nc([C@H](CC(N)=O)NC[C@H](N)C(N)=O)nc(N)c1C)[C@@H](O)[C@H](C)C(=O)N[C@H](C(=O)NCCc1nc(-c2nc(C(=O)NCCCNCCCCNCCCN)cs2)cs1)[C@@H](C)O (single isomer, unassigned) |
| inactive | Active | Active |  | inactive | Active |  |  |  |  |  | Cc1ccccc1C[C@@H](NC(=O)[C@H](Cc1c[nH]cn1)NC(=O)c1nc([C@H](CC(N)=O)NC[C@H](N)C(N)=O)nc(N)c1C)[C@@H](O)[C@H](C)C(=O)N[C@H](C(=O)NCCc1nc(-c2nc(C(=O)NCCCNCCCCNCCCN)cs2)cs1)[C@@H](C)O |
|  |  | Active |  |  | Active |  |  |  |  |  | Cc1c(N)nc([C@H](CC(N)=O)NC[C@H](N)C(N)=O)nc1C(=O)N[C@@H](Cc1c[nH]cn1)C(=O)N[C@H](C)[C@@H](O)[C@H](C)C(=O)N[C@H](C(=O)NCCc1nc(-c2nc(C(=O)NCCCNCCCCN)cs2)cs1)[C@@H](C)O |
| inactive | Active | Active | Active | inactive | Active |  |  |  |  |  | CCCC[C@H](C(=O)N[C@H](C(=O)NCCc1nc(-c2nc(C(=O)NCCCNCCCCNCCCN)cs2)cs1)[C@@H](C)O)[C@H](O)[C@@H](C)NC(=O)[C@H](Cc1c[nH]cn1)NC(=O)c1nc([C@H](CC(N)=O)NC[C@H](N)C(N)=O)nc(N)c1C |
|  |  | Active |  |  | Active | Active | Active | Active | Active | Active | Cc1c(N)nc([C@H](CC(N)=O)NC[C@H](N)C(N)=O)nc1C(=O)N[C@@H](Cc1c[nH]cn1)C(=O)N[C@H](CC(C)C)[C@@H](O)[C@H](C)C(=O)N[C@H](C(=O)NCCc1nc(-c2nc(C(=O)NCCCNCCCCNCCCN)cs2)cs1)[C@@H](C)O |
| inactive | Active | Active | Active | inactive | Active |  |  |  |  |  | Cc1c(N)nc([C@H](CC(N)=O)NC[C@H](N)C(N)=O)nc1C(=O)N[C@@H](Cc1c[nH]cn1)C(=O)N[C@H](Cc1ccccc1)[C@@H](O)[C@H](C)C(=O)N[C@H](C(=O)NCCc1nc(-c2nc(C(=O)NCCCNCCCCNCCCN)cs2)cs1)[C@@H](C)O |
| inactive | Active | Active | Active | inactive | Active |  |  |  |  |  | Cc1c(N)nc([C@H](CC(N)=O)NC[C@H](N)C(N)=O)nc1C(=O)N[C@@H](Cc1c[nH]cn1)C(=O)N[C@H](Cc1ccccc1Br)[C@@H](O)[C@H](C)C(=O)N[C@H](C(=O)NCCc1nc(-c2nc(C(=O)NCCCNCCCCNCCCN)cs2)cs1)[C@@H](C)O |
|  |  | Active |  |  | Active | Active | Active | Active | Active | Active | Cc1c(N)nc([C@H](CC(N)=O)NC[C@H](N)C(N)=O)nc1C(=O)N[C@@H](Cc1c[nH]cn1)C(=O)N[C@@H]([C@@H](O)[C@H](C)C(=O)N[C@H](C(=O)NCCc1nc(-c2nc(C(=O)NCCCNCCCCNCCCN)cs2)cs1)[C@@H](C)O)C(C)(C)C |
| inactive | Active | Active | Active | inactive | Active |  |  |  |  |  | Cc1c(N)nc([C@H](CC(N)=O)NC[C@H](N)C(N)=O)nc1C(=O)N[C@@H](Cc1c[nH]cn1)C(=O)N[C@H](CC(C)C)[C@@H](O)[C@H](CC(C)C)C(=O)N[C@H](C(=O)NCCc1nc(-c2nc(C(=O)NCCCNCCCCNCCCN)cs2)cs1)[C@@H](C)O |
| inactive | Active | Active | Active | inactive | Active |  |  |  |  |  | Cc1c(N)nc([C@H](CC(N)=O)NC[C@H](N)C(N)=O)nc1C(=O)N[C@@H](Cc1c[nH]cn1)C(=O)N[C@H](C)[C@@H](O)[C@H](CC(C)C)C(=O)N[C@H](C(=O)NCCc1nc(-c2nc(C(=O)NCCCNCCCCNCCCN)cs2)cs1)[C@@H](C)O |
| inactive | Active | Active | Active | inactive | Active |  |  |  |  |  | Cc1c(N)nc([C@H](CC(N)=O)NC[C@H](N)C(N)=O)nc1C(=O)N[C@@H](Cc1c[nH]cn1)C(=O)N[C@H](CC1CCCCC1)[C@@H](O)[C@H](C)C(=O)N[C@H](C(=O)NCCc1nc(-c2nc(C(=O)NCCCNCCCCNCCCN)cs2)cs1)[C@@H](C)O |
